Screening data (PubChem)
Sampled rows, rich in hits. Any-hit rate of the full collection: about 1.9%.
M5 PAM – CHRM5 positive allosteric modulation; P08912; activation, % at 3 µM; CHO-K1 hM5, Fluo-8 calcium, ACh EC20 PAM; 0% = ACh EC20, 100% = ACh EC100; 0.3% of 360,000 active;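 active = activation above the run cutoff, the mean activation of all test compounds plus 3 SD, cut at about 18% in these data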
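Assay system – human M5 receptor in CHO-K1 cells · Read-out – % activation, ACh-normalized · Technique – Fluo-8 calcium fluorescence · Dosing – single-point, 3 µM nominal · Incubation – Fluo-8 loading 80 min at 37 °C plus 30 min room temperature · Repeats – singlicate, one well per test compound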
CHRM5 antagonist – CHRM5 antagonism in calcium assay; CHO-hM5 cells, Fluo-8 calcium fluorescence, ACh EC80; inhibition, % at 3 µM; 0.59% of 360,000 active; AID 624040;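 active = inhibition above a per-plate cutoff, the mean of that plate's test compounds plus 3 SD, cut at about 27% in these data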;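 note: 0% = acetylcholine EC80 with DMSO and 100% = DMSO without agonist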
CHRM5 agonist – agonists of human muscarinic M5 receptor (CHRM5); activation, % at 3 µM; P08912; CHO-K1 hM5 cells, Fluo-8 calcium fluorescence; 0% DMSO wells, 100% maximal acetylcholine response; 0.19% of 360,000 active;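 active = activation above the run's mean over test compounds plus 3 SD, cut at about 23% in these data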;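 note: signal is peak over basal fluorescence ratio across the kinetic read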
M4 ag – agonists of human muscarinic M4 receptor (CHRM4); P08173; CHO-K1 hM4/Gqi5, Fluo-8 calcium fluorescence; vehicle 0%, full acetylcholine response 100%; activation, % at 3 µM; 0.14% of 360,000 active;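 active = activation above the run mean over all test wells plus 3 SD, cut at about 32% in these data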;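 note: peak over basal fluorescence ratio per well then scaled between controls; 0% = DMSO wells and 100% = acetylcholine at EC100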
Target sequence (P08173 whole entry, looked up): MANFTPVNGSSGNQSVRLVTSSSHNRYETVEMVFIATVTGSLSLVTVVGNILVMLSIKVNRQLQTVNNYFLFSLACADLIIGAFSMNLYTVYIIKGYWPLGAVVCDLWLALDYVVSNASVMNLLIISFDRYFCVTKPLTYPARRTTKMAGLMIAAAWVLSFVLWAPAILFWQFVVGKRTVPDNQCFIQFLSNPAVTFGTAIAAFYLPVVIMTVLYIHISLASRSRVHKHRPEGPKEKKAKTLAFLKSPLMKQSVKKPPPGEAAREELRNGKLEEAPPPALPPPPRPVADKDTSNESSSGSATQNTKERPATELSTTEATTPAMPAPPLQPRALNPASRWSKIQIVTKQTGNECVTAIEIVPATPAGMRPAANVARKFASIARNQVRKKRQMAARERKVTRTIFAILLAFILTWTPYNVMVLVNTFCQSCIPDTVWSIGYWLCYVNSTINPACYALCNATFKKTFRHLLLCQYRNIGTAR
CHRM4 PAM – CHRM4 positive allosteric modulation. P08173. CHO-K1 hM4/Gqi5, Fluo-8 calcium fluorescence, ACh EC20; 0% = ACh EC20, 100% = maximal ACh. activation, % at 3 µM. 0.4% of 360,000 active. AID 624126;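 active = activation above its plate's cutoff, the mean activation of sample wells plus 3 SD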
M4 antag – blocks acetylcholine activation of human M4 receptor; CHO-hM4 cells, ACh EC80, Fluo-8 calcium fluorescence; inhibition, % at 3 µM; 0.73% of 360,000 active; AID 624125;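 active = inhibition above its plate's cutoff, the mean inhibition of sample wells plus 3 SD, cut at about 27% in these data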;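 note: 0% = acetylcholine EC80 with DMSO and 100% = DMSO without agonist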
Active calls of the source: *.

How did O=C(CCN1C(=O)c2ccccc2S1(=O)=O)Nc1ccc(F)c(F)c1F do in these assays?
M5 PAM: 0.5; CHRM5 antagonist: 0.1; CHRM5 agonist: 3.1; M4 ag: 3.9; CHRM4 PAM: 7.6; M4 antag: 0.8

What do the screens show for `CCCc1cc(=O)n2c([nH]c3ccccc32)c1C#N`?
M5 PAM: -12.6; CHRM5 antagonist: 16.5; CHRM5 agonist: 30.7*; M4 ag: 2.1; CHRM4 PAM: 7.8; M4 antag: -4.1

How did Cc1cc(CNC(=O)COC(=O)C2CC3CCCC(C2)C3=O)cc(C)c1O (stereo not drawn) do in these assays?
M5 PAM: -0.6; CHRM5 antagonist: 12.6; CHRM5 agonist: -1.0; M4 ag: 1.1; CHRM4 PAM: 2.4; M4 antag: -0.7

How did O=C(CCc1nnc(CCCCc2ccccc2)o1)NCCc1cccnc1 do in these assays?
M5 PAM: -5.2; CHRM5 antagonist: -0.7; CHRM5 agonist: -5.0; M4 ag: 1.9; CHRM4 PAM: -6.5; M4 antag: -14.7

Results for CC(=O)C1=C(C)NC(SCC(=O)c2ccc(Cl)c(Cl)c2)=C(C#N)C1c1ccco1 (stereo not drawn) ?
M5 PAM: -3.5; CHRM5 antagonist: -3.8; CHRM5 agonist: 1.4; M4 ag: 7.6; CHRM4 PAM: 14.3; M4 antag: -7.3

Results for O=C(C1CCN(c2nnc(-n3cccc3)s2)CC1)N1CCN(Cc2ccc3c(c2)OCO3)CC1 ?
M5 PAM: -4.1; CHRM5 antagonist: 3.0; CHRM5 agonist: 3.0; M4 ag: 6.0; CHRM4 PAM: -1.2; M4 antag: -2.0

How did CC(C)NC(=O)C1(C)CCCN1Cc1ccccc1 (stereo not drawn) do in these assays?
M5 PAM: -0.3; CHRM5 antagonist: 1.1; CHRM5 agonist: -1.4; M4 ag: -0.2; CHRM4 PAM: 2.5; M4 antag: -2.0

What do the screens show for `COC(=O)c1sc2nc(C)c([N+](=O)[O-])c(C)c2c1N`?
M5 PAM: 4.1; CHRM5 antagonist: -6.6; CHRM5 agonist: -3.6; M4 ag: 15.7; CHRM4 PAM: 45.9*; M4 antag: 17.8

How did COc1ccc(NC(=O)/C(C#N)=C/C=C/c2ccco2)cc1 do in these assays?
M5 PAM: 23.7*; CHRM5 antagonist: 26.7; CHRM5 agonist: 6.3; M4 ag: 1.2; CHRM4 PAM: 6.4; M4 antag: 18.3

How did O=C(C1CC1(c1ccccc1)c1ccccc1)N1CCOCC1 (stereo not drawn) do in these assays?
M5 PAM: 5.2; CHRM5 antagonist: -7.0; CHRM5 agonist: -2.2; M4 ag: 1.1; CHRM4 PAM: 1.6; M4 antag: 4.1

Results for O=C(N/N=C/c1cn(-c2cccs2)nc1-c1ccccc1)c1ccccc1O ?
M5 PAM: -16.9; CHRM5 antagonist: 28.2*; CHRM5 agonist: 2.1; M4 ag: 12.4; CHRM4 PAM: -14.3; M4 antag: 14.7

What do the screens show for `CCCC(=O)NC1=C(Cl)C(=O)c2ccccc2C1=O`?
M5 PAM: 0.9; CHRM5 antagonist: 31.5*; CHRM5 agonist: 19.6; M4 ag: 12.0; CHRM4 PAM: -8.4; M4 antag: 61.4*

How did O=C1CC(=O)N(CCNc2ncc(C(F)(F)F)cc2Cl)C(=O)N1 do in these assays?
M5 PAM: -7.7; CHRM5 antagonist: 2.4; CHRM5 agonist: 3.2; M4 ag: 0.2; CHRM4 PAM: 4.2; M4 antag: 1.8

How did COC(=O)c1cc(Oc2ccc(C(=O)OC)cc2N)cc(C(=O)OC)c1 do in these assays?
M5 PAM: -13.7; CHRM5 antagonist: -8.9; CHRM5 agonist: 0.2; M4 ag: 0.7; CHRM4 PAM: 19.6*; M4 antag: -1.9

How did COc1ccc(N2CCN(C(=O)c3ccc(N(C)S(=O)(=O)c4ccc(OC)cc4)cc3)CC2)cc1 do in these assays?
M5 PAM: -12.2; CHRM5 antagonist: 1.3; CHRM5 agonist: 3.4; M4 ag: 11.9; CHRM4 PAM: -9.3; M4 antag: 2.7

How did Cc1c(O)nc(SCC(=O)Nc2ccc3c4c(cccc24)CC3)n(-c2ccccc2)c1=O do in these assays?
M5 PAM: 2.3; CHRM5 antagonist: 2.2; CHRM5 agonist: -2.3; M4 ag: 1.9; CHRM4 PAM: -0.2; M4 antag: 10.8

Results for O=C(O)CC1(CC(=O)Nc2ccc(F)cc2F)CCCCC1 ?
M5 PAM: 19.3*; CHRM5 antagonist: -1.5; CHRM5 agonist: 2.8; M4 ag: 0.1; CHRM4 PAM: -3.8; M4 antag: 2.4

How did COc1ccccc1NC(=O)Nc1ccnn1C1CCN(C(=O)c2cccnc2)CC1 do in these assays?
M5 PAM: 5.1; CHRM5 antagonist: -14.0; CHRM5 agonist: 2.4; M4 ag: 2.0; CHRM4 PAM: 0.5; M4 antag: -7.6

What do the screens show for `O=C(NCc1ccc(F)cc1F)c1cc(COc2c(F)cccc2F)on1`?
M5 PAM: 1.0; CHRM5 antagonist: 9.0; CHRM5 agonist: -7.5; M4 ag: -0.7; CHRM4 PAM: -8.7; M4 antag: 8.2

Results for Cc1ccc(NC(=O)CN(C)C(=O)c2ccc(NS(=O)(=O)c3cccc([N+](=O)[O-])c3)cc2)cc1 ?
M5 PAM: 3.2; CHRM5 antagonist: 0.6; CHRM5 agonist: -2.9; M4 ag: 0.5; CHRM4 PAM: 0.4; M4 antag: 7.9

How did CCN1C(=O)CC2(C[N+]3(C)CCC2CC3)C1=O (stereo not drawn) do in these assays?
M5 PAM: -16.6; CHRM5 antagonist: 52.9*; CHRM5 agonist: -5.5; M4 ag: 1.4; CHRM4 PAM: -17.8; M4 antag: 3.8

What do the screens show for `O=C1c2cccc3c(N4CCCCC4)ccc(c23)C(=O)N1c1ccc(O)cc1`?
M5 PAM: -9.1; CHRM5 antagonist: 18.0; CHRM5 agonist: 21.5; M4 ag: 11.4; CHRM4 PAM: 0.6; M4 antag: 4.1

What do the screens show for `Cc1cn([C@@H](CCCCNC(=O)OC(C)(C)C)C(=O)NCCCCCCCCCCC(=O)N2CCN(C(=O)OC(C)(C)C)CC2)nn1`?
M5 PAM: -40.0; CHRM5 antagonist: 19.2; CHRM5 agonist: 0.0; M4 ag: 28.2; CHRM4 PAM: -16.5; M4 antag: 40.1*

Results for O=C(/C(=C/O)N=Nc1ccccc1)c1ccc(Cl)cc1 ?
M5 PAM: 19.4*; CHRM5 antagonist: -12.1; CHRM5 agonist: -1.9; M4 ag: 0.6; CHRM4 PAM: 6.5; M4 antag: 0.0

What do the screens show for `O=Cc1ccccc1OCCOc1ccccc1C=O`?
M5 PAM: -20.9; CHRM5 antagonist: 20.6; CHRM5 agonist: -5.0; M4 ag: 1.1; CHRM4 PAM: -11.0; M4 antag: 26.8*

How did COc1ccc(C=O)c(-c2c(CCO)sc3ccccc23)c1 do in these assays?
M5 PAM: 7.1; CHRM5 antagonist: -7.8; CHRM5 agonist: -1.1; M4 ag: -1.0; CHRM4 PAM: 12.8; M4 antag: 1.5
